Compound activity deposited in PubChem by several laboratories.
An excerpt weighted towards active compounds, which were near 3.5% of everything screened.
FXIa inh = inhibitors of human coagulation factor XIa; P03951; purified FXIa, Boc-Glu-Ala-Arg-AMC fluorogenic substrate; inhibition, % at 5 µM; 0.14% of 220,000 active; AID 798;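 active = inhibition of at least 40%; inactive = inhibition below 40%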;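 note: fluorescence of freed AMC excited at 355 nm; 0% = enzyme without compound and 100% = no enzyme blank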
AHR act = human AHR activation; P35869; AHR-responsive luciferase reporter cells, luminescence; AID 2796; activation, % at 5 µM; 2.5% of 320,000 active; in the data active = activation above about 47%;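 note: 0% = vehicle wells and 100% = reference agonist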
Target sequence (P35869 whole entry, looked up): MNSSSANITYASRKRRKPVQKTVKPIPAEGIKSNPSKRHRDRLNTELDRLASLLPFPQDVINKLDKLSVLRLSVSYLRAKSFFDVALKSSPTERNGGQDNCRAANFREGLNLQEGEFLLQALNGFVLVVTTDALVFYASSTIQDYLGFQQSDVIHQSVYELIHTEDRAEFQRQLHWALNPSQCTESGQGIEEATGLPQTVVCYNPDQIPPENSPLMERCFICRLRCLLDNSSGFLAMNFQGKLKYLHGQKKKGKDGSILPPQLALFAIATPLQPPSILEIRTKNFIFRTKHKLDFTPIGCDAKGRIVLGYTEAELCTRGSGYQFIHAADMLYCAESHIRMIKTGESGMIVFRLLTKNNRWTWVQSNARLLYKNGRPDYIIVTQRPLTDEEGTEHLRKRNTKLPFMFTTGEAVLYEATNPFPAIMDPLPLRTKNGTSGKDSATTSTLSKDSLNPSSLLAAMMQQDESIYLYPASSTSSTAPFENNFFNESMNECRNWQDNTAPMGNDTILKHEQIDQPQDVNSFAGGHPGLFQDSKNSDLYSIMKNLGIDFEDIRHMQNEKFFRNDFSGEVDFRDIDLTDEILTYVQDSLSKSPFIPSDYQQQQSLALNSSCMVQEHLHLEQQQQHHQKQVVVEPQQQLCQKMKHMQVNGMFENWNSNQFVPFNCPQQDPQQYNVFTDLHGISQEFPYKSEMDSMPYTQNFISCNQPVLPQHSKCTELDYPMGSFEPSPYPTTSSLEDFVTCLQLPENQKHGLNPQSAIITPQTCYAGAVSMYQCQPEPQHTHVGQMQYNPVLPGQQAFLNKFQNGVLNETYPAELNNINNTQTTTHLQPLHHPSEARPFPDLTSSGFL
thrombin 1536 = thrombin (human) inhibition. inhibition, % at 5 µM. AID 1046. P00734. 0.26% of 220,000 active. alpha-thrombin, Boc-VPR-AMC fluorogenic substrate cleavage;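 active = inhibition at or above 40%; inactive = inhibition below 40%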;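 note: 0% = enzyme with no compound and 100% = wells without enzyme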
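System – human alpha-thrombin protein · Reagent – Boc-VPR-AMC substrate, 15 µM final · Compound – 5 µM single dose in 0.2% DMSO · Schedule – reaction at room temperature · Technique – AMC fluorescence at 355 nm excitation and 460 nm emission · Read-out basis – % inhibition relative to enzyme controls and enzyme-free blanks · Control set – no-compound enzyme wells and no-enzyme blanks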
FXIIa inh 1536 = inhibitors of human coagulation factor XIIa; P00748; 0.3% of 220,000 active; inhibition, % at 5 µM; purified FXIIa, Boc-QGR-AMC fluorogenic substrate, 2 h; AID 800; in the data active = inhibition above about 40%;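 note: 0% = enzyme with no compound and 100% = blank without enzyme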
KLK5 inh = kallikrein 5 (human) inhibition. recombinant hK5, fluorogenic AMC substrate cleavage. 0.59% of 210,000 active. inhibition, % at 5 µM;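 active = inhibition of 40% or more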;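 note: 0% = enzyme controls without compound and 100% = no-enzyme blanks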
STAT3 act = STAT3 signaling activation; U3A cells, IL-6 STAT3-luciferase reporter, luminescence; 100% = signal with IL-6 EC80 alone; activation (% of control), % at 5.6 µM; 0.91% of 190,000 active; AID 871;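 active = activation above the screen-wide mean of compound activation plus 3 SD, cut at about 130% in these data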;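 note: 0% = background luminescence of wells with medium and substrate only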
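Material: human STAT1-deficient U3A cells with stable STAT3-luciferase reporter / Probe or stimulus: IL-6 stimulus at 33 ng/mL final / Schedule: 1 h compound pre-exposure, 6 h IL-6 stimulation, 37 °C / Technique: luminescence / Read-out basis: percent of IL-6-only median luminescence / Control set: IL-6-only high control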
Numbers without * were called inactive.

`Cc1ncsc1CCC(=O)N1CCCC(C(=O)c2ccc3c(c2)OCO3)C1` (stereo unspecified) gave FXIa inh -7, AHR act 0, thrombin 1536 -6, FXIIa inh 1536 6, KLK5 inh -5 and STAT3 act 98.
CCCCOC(=O)/C(=C/c1cn(C)c2ccccc12)NC(=O)c1ccc(OC)cc1 was read as FXIa inh 8, AHR act 81*, thrombin 1536 -2, FXIIa inh 1536 9, KLK5 inh -8 and STAT3 act 96.
For CCCn1nc(C(=O)NNC(=O)CSC(C)C(=O)Nc2cc(C)on2)c2ccccc2c1=O (stereo unspecified) the results were AHR act 0.
COc1ccc(/C=N/OC(=O)c2ccc(Cl)cc2)c(Cl)c1OC was read as FXIa inh 5, AHR act -3, thrombin 1536 -3, FXIIa inh 1536 5 and KLK5 inh -9.
`CN(C(=O)c1cccnc1)c1nnc(-c2ccccn2)s1` gave FXIa inh 2, AHR act 54*, thrombin 1536 -1, FXIIa inh 1536 10, KLK5 inh 3 and STAT3 act 92.
`Cc1c(C(=O)NNC(=S)Nc2ccc(S(N)(=O)=O)cc2)oc2ccccc12` gave AHR act -4.
O=c1[nH]c(CSc2nc3ccccc3o2)nc2c1cnn2-c1ccccc1 was read as FXIa inh -18, AHR act 27, thrombin 1536 -6, FXIIa inh 1536 1, KLK5 inh -12 and STAT3 act 101.
For CC(C)(C)OC(=O)N1C[C@H](O)C[C@H]1C(=O)OCC(=O)c1ccc([N+](=O)[O-])cc1 the results were AHR act 1.
For O=C(Nc1ccc(O)cc1)N1CCOCC1 the results were AHR act 0.
Screening CCOC(=O)CN1C(=O)N[C@@H](CCc2ccccc2)C(C(C)=O)=C1C returned AHR act 2.
Cc1nc(NC(C)C)c2cnn(CCc3ccccc3)c2n1 was read as FXIa inh 3, AHR act 59*, thrombin 1536 2, FXIIa inh 1536 11, KLK5 inh -7 and STAT3 act 108.
`CC(=O)c1c(C)[nH]c(C(=O)CN2C(=O)NC(CCc3ccccc3)C2=O)c1C` (stereo unspecified) gave FXIa inh 2, AHR act 2, thrombin 1536 -9, FXIIa inh 1536 -3 and KLK5 inh 1.
COc1ccc(-c2cc(C(=O)N3CCN(c4ccccc4)CC3)c3ccccc3n2)cc1OC was read as FXIa inh -4, AHR act 77*, thrombin 1536 -6, FXIIa inh 1536 8, KLK5 inh -4 and STAT3 act 105.
`O=c1cc(CSc2nnc(Nc3ccccc3)s2)nc2sccn12` gave FXIa inh 2, AHR act 57*, thrombin 1536 0, FXIIa inh 1536 11, KLK5 inh 12 and STAT3 act 100.
For CCOC(=O)C(O)(CC(=O)c1ccc(OC)cc1)C(F)(F)F (stereo unspecified) the results were FXIa inh 16, AHR act 23, thrombin 1536 16, FXIIa inh 1536 23, KLK5 inh 38 and STAT3 act 118.
`Cc1ccc(OCc2nnc(SC(C)C(=O)O)n2-c2ccccc2)cc1` (stereo unspecified) gave AHR act 3.
Screening COC(=O)c1ccc(CNC(=O)Cn2nnnc2CN(C)C(C)C)cc1 returned AHR act 56*.
For CCCNc1nc(C)nc2c1cnn2CCc1ccccc1 the results were FXIa inh -2, AHR act 68*, thrombin 1536 3, FXIIa inh 1536 -2, KLK5 inh 4 and STAT3 act 96.
Screening Cc1sc2nc(-c3ccc(Br)cc3)oc(=O)c2c1C returned AHR act 8.
For O=C(Nc1ccc(F)cc1)c1ccc(=O)[nH]n1 the results were AHR act 6.
Screening CC1CCc2[nH]nc(C(=O)O)c2C1 (stereo unspecified) returned FXIa inh 15, AHR act 0, thrombin 1536 78*, FXIIa inh 1536 5, KLK5 inh 32 and STAT3 act 92.
Screening CCOc1ccc(OCCOc2ncnc3ccccc23)cc1 returned FXIa inh -9, AHR act 23, thrombin 1536 -4, FXIIa inh 1536 3, KLK5 inh 7 and STAT3 act 105.
Screening Cc1cc(N2CCN(c3ccccc3)CC2)nc(N)n1 returned FXIa inh -2, AHR act -1, thrombin 1536 -3, FXIIa inh 1536 5, KLK5 inh -13 and STAT3 act 86.
C[C@H](CO)N1C[C@H](C)[C@@H](CN(C)Cc2ccc(C(=O)O)cc2)Oc2c(NS(=O)(=O)c3cn(C)cn3)cccc2C1=O was read as AHR act 1.
CN(CCOc1ccccc1)CC(=O)Nc1ccc(Br)cc1F was read as AHR act 3.
Screening CCOC(=O)c1[nH]c2ccccc2c1NC(=O)NC(C)C returned FXIa inh -3, AHR act 17, thrombin 1536 -7, FXIIa inh 1536 -1 and KLK5 inh -6.
CCc1cc(=O)oc2cc3occ(C)c3cc12 was read as FXIa inh -5, AHR act 36, thrombin 1536 -7, FXIIa inh 1536 0, KLK5 inh -13 and STAT3 act 96.
Screening COc1ccc(Cl)cc1C(=O)O/N=C(\N)c1ccccn1 returned AHR act 17.
For O=C(NCc1ccccc1Cl)c1cc(C(=O)C2CC2)c[nH]1 the results were AHR act 29.
`Cc1ccc(NC(=O)CN2C(=O)N/C(=C\c3ccco3)C2=O)cc1` gave AHR act -2.
O=C(NNC(=O)c1sccc1-n1cccc1)Nc1ccc(F)cc1 was read as FXIa inh 0, AHR act 62*, thrombin 1536 -11, FXIIa inh 1536 10, KLK5 inh 8 and STAT3 act 96.
`COc1ccc(C2C(C(=O)c3cccs3)=C(O)C(=O)N2c2cccc(C)n2)cc1` (stereo unspecified) gave FXIa inh 3, AHR act 9, thrombin 1536 4, FXIIa inh 1536 14 and KLK5 inh 2.
`O=S1(=O)C=C(Sc2nc3ccccc3s2)c2ccccc21` gave FXIa inh -5, AHR act 29, thrombin 1536 -3, FXIIa inh 1536 10, KLK5 inh 5 and STAT3 act 134*.
`COc1ccc(N(CCCN2C(=O)c3cccc4cccc(c34)C2=O)C(=O)c2cccnc2)cc1` gave FXIa inh 18, AHR act 75*, FXIIa inh 1536 11, KLK5 inh 19 and STAT3 act 110.
